For assay [1], the target named is T1, 5-hydroxytryptamine receptor 1A (Homo sapiens, UniProt P08908).
T1 sequence (P08908 whole entry): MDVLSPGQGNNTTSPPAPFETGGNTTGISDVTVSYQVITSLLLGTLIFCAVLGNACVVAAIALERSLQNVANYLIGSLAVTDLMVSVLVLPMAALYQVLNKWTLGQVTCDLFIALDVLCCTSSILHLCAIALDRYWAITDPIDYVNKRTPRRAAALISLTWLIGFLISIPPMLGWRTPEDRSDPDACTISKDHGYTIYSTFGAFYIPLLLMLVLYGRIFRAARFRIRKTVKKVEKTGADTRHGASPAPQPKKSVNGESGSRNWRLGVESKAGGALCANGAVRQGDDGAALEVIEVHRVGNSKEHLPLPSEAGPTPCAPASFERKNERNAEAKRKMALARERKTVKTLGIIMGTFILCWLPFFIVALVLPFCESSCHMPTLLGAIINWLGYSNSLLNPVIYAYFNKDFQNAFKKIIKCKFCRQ
Nature of the assay: In vitro effective concentration required to inhibit forskolin-stimulated cAMP levels in HA7 cells expressing human 5-HT1A receptor. Type of assay: functional, cell-based. In outline:
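HeLa HA7 cells stably expressing human 5-HT1A, at 80–90% confluency, antibiotic-free for 24 h. Preincubated 10 min at RT in DMEM/10 mM Hepes, then drug at 0.1 nM–100 µM with 100 µM forskolin and 100 µM IBMX for 10 min at RT. Stopped with 0.1 N HCl; cAMP by radioimmunoassay as % of forskolin control; pEC50.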
(cAMP levels reflect the balance of adenylyl cyclase and phosphodiesterase activity.)

Assay [2] deals with Rattus norvegicus. As to the kind of experiment: Effective intraperitoneal dose in vivo in rat after 15 mins to induce lower lip retraction. Type of assay: functional. Conditions: ip, 0.25 h. In outline:
(§1)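 Observed in 10 min windows centred 15 and 60 min post-dose, 10 s each minute, scoring lower lip retraction present or absent (0–10).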

Assay [3] concerns Rattus norvegicus. As to the kind of experiment: Induction of lower lip retraction in rat 60 min after administration, effective peroral dose determined in vivo. The class given is functional. Conditions: po, 1 h. In outline:
as §1

Assay [4] has as its target T2, 5-hydroxytryptamine receptor 1A (Rattus norvegicus, UniProt P19327).
T2 sequence (P19327 whole entry): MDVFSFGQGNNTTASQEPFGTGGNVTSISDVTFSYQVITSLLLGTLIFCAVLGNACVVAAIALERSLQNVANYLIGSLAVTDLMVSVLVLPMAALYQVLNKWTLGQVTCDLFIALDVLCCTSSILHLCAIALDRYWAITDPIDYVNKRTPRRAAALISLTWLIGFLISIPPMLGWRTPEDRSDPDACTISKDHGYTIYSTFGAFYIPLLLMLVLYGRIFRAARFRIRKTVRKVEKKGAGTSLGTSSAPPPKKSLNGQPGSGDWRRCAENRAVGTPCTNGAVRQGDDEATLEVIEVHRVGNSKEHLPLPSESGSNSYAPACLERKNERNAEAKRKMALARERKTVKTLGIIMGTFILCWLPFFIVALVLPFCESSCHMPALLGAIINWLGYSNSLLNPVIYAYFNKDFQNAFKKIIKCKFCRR
Nature of the assay: Binding affinity towards 5-hydroxytryptamine 1A receptor in rat cortex using [3H]8-OH-DPAT as a radioligand. Put shortly: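 Rat tissue membranes, competition against radioligand at 23 °C. Nonspecific binding: 5-HT for 5-HT1A (30 min), (+)-butaclamol for D2 (60 min), phentolamine for α1 (30 min). Tris HCl 50 mM pH 7.4 buffers. Filtration through glass-fibre filters, then scintillation counting. Run in triplicate; IC50 by nonlinear regression; Ki by Cheng–Prusoff; mean pKi of three determinations.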

Each structure is given as a SMILES string. pEC50, pKi: −log10 of the molar value.

In turn, `CCNc1cccc(CNCC2(F)CCN(C(=O)c3ccc(F)c(Cl)c3)CC2)n1` gave a pEC50 in assay [1] of 7.88. Besides, the ED50 was 0.11 mg/kg in the assay with Rattus norvegicus [2] and 0.32 mg/kg in the assay with Rattus norvegicus [3]. In turn, `O=C(c1ccc(Cl)c(Cl)c1)N1CCC(CNCc2cccc(-n3cccn3)n2)CC1` gave a pEC50 in assay [1] of 7.51. Turning to `O=C(c1ccc(Cl)c(Cl)c1)N1CCC(CNCc2cccc(-c3cnco3)n2)CC1`, the pEC50 in assay [1] was 8.70.

In the case of `N#CC1(CNCc2cccc(-n3cccn3)n2)CCN(C(=O)c2ccc(Cl)c(Cl)c2)CC1`, the pEC50 in assay [1] was 6.79. For the same molecule, the pKi in assay [4] was 8.16. In turn, `O=C(c1ccc(Cl)c(Cl)c1)N1CCC(CNCc2cccc(N3CCC3)n2)CC1` had a pEC50 in assay [1] of 8.15. `O=C(c1ccc(Cl)c(Cl)c1)N1CCC(CNCc2cccc(-c3ccco3)n2)CC1`: the pEC50 in assay [1] was 8.28.

For `O=C(c1ccc(Cl)c(Cl)c1)N1CCC(CNCc2cccc(-c3cccs3)n2)CC1`, the pEC50 in assay [1] is 8.24. `O=C(c1ccc(Cl)c(Cl)c1)N1CCC(CNCc2ncccc2F)CC1` showed a negative-log Ki (pKi) in assay [4] of 7.82. Take `CN(C)c1cccc(CNCC2CCN(C(=O)c3ccc(Cl)c(Cl)c3)CC2)n1`: in assay [1], the pEC50 is 7.69. `O=C(c1ccc(Cl)c(Cl)c1)N1CC=C(CNCc2cccc(-n3cccn3)n2)CC1` gave a pEC50 in assay [1] of 6.57. Also, the pKi in assay [4] was 8.22. `CCc1ccc(CNCC2(F)CCN(C(=O)c3ccc(F)c(Cl)c3)CC2)nc1` had a pEC50 in assay [1] of 6.39. Moreover, the ED50 with Rattus norvegicus [2] was determined as 1.3 mg/kg; with Rattus norvegicus [3], 1.8 mg/kg. In assay [4], this molecule gave a pKi of 8.05. In turn, `CC(C)c1ccc(CNCC2(F)CCN(C(=O)c3ccc(F)c(Cl)c3)CC2)nc1` gave a pKi in assay [4] of 7.45. Turning to `COC1(CNCc2cccc(-n3cccn3)n2)CCN(C(=O)c2ccc(Cl)c(Cl)c2)CC1`, the pKi in assay [4] is 7.52. In assay [1], `O=C(c1ccc(Cl)c(Cl)c1)N1CCC(O)(CNCc2cccc(-n3cccn3)n2)CC1` gave a pEC50 of 7.40. This molecule showed a pKi in assay [4] of 8.79. Turning to `CNc1cccc(CNCC2CCN(C(=O)c3ccc(Cl)c(Cl)c3)CC2)n1`, the pEC50 in assay [1] was 7.66.

In turn, `CCN(CC)c1nc(CNCC2(F)CCN(C(=O)c3ccc(F)c(Cl)c3)CC2)ccc1C` gave a pEC50 in assay [1] of 7.54. The ED50 in the assay on Rattus norvegicus [2] came to 0.32 mg/kg; with Rattus norvegicus [3], 0.11 mg/kg. The molecule further showed a pKi in assay [4] of 8.86.

Regarding `O=C(c1ccc(Cl)c(Cl)c1)N1CCC(CF)(CNCc2cccc(-n3cccn3)n2)CC1`, the pEC50 in assay [1] was 6.51. This molecule gave a pKi in assay [4] of 8.04. As for `O=C(c1ccc(Cl)c(Cl)c1)N1CCC(CNCc2cccc(-c3cc[nH]n3)n2)CC1`, in assay [1], the pEC50 is 8.52. For `CC1(CNCc2cccc(-n3cccn3)n2)CCN(C(=O)c2ccc(Cl)c(Cl)c2)CC1`, in assay [4], the pKi was 7.43. In the case of `CNc1cccc(CNCC2(F)CCN(C(=O)c3ccc(F)c(Cl)c3)CC2)n1`, the pEC50 in assay [1] was 7.90. Moreover, the ED50 in the assay on Rattus norvegicus [2] worked out at 0.11 mg/kg; in the assay on Rattus norvegicus [3], 0.32 mg/kg. As for `Cc1ccc(CNCC2(F)CCN(C(=O)c3ccc(F)c(Cl)c3)CC2)nc1N(C)C`, in assay [1], the pEC50 is 8.43. The ED50 worked out at 0.04 mg/kg in the assay with Rattus norvegicus [2] and 0.08 mg/kg in the assay with Rattus norvegicus [3].

The molecule `O=C(c1ccc(Cl)c(Cl)c1)N1CCC(CNCc2cccc(-c3nccs3)n2)CC1` had a pEC50 in assay [1] of 8.30.

As to `O=C(c1ccc(F)c(Cl)c1)N1CCC(F)(CNCc2cccc(-c3cc[nH]n3)n2)CC1`, the pEC50 in assay [1] was 9.14. The ED50 in the assay with Rattus norvegicus [2] and in the assay on Rattus norvegicus [3] was 0.32 mg/kg in each case. As to `O=C(c1ccc(Cl)c(Cl)c1)N1CCC(F)(CNCc2ccccn2)CC1`, the ED50 with Rattus norvegicus [2] was 0.11 mg/kg. This molecule showed a pKi in assay [4] of 8.29. Turning to `CCNc1nc(CNCC2(F)CCN(C(=O)c3ccc(F)c(Cl)c3)CC2)ccc1C`, the pEC50 in assay [1] was 8.08. Further, the figures for the ED50 in the assay on Rattus norvegicus [2] and with Rattus norvegicus [3] were 0.08 mg/kg and 0.45 mg/kg, respectively. Further, the pKi in assay [4] is 9.83. `Cc1ccc(CNCC2(F)CCN(C(=O)c3ccc(Cl)c(Cl)c3)CC2)nc1` showed a pEC50 in assay [1] of 7.68. The same molecule showed an ED50 in the assay with Rattus norvegicus [3] of 0.62 mg/kg. Consider `Cc1ccc(CNCC2(F)CCN(C(=O)c3ccc(F)c(Cl)c3)CC2)nc1` [BEFIRADOL], for which the ED50 worked out at 0.08 mg/kg in the assay on Rattus norvegicus [2] and 0.11 mg/kg in the assay on Rattus norvegicus [3].

What is called pEC50 is −log10 of the EC50, conventionally taken in molar units. A higher pEC50 goes with a small EC50. By ED50 is commonly meant the dose at which the effect has come halfway, by size or by number of responders. Read a low ED50 as greater potency. The term pKi denotes −log10 of the Ki, conventionally taken in molar units. The low end stands for a large Ki, the high end for a small Ki.

The record behind these values is ChEMBL document CHEMBL1132173, “Novel derivatives of 2-pyridinemethylamine as selective, potent, and orally active agonists at 5-HT1A receptors” (J Med Chem, 1999).
